ChEMBL document CHEMBL1152539, “Synthesis and evaluation of bioactive naphthoquinones from the Brazilian medicinal plant, Tabebuia avellanedae” (Bioorg Med Chem, 2009)

Assays:
[1] = Anticancer activity against DMBA/TPA-induced skin cancer in mouse assessed as incidence of papilloma at 85 nmol administered before TPA challenge measured after 10 weeks; format: functional
How it was run: (§1)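 Mouse two-stage skin model: DMBA 390 nmol in 0.1 mL acetone applied topically by pipet. One week later, the same skin site was painted with test compound (85 nmol in acetone) or acetone alone, 60 min before TPA (1.7 nmol). Tumor response was scored as the average number of papillomas per mouse and the percentage of mice bearing papillomas.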

Raji [2] = test: Inhibition of 12-O-tetradecanoylphorbol-13-acetate-induced EBV-early antigen activation in human Raji cells assessed as EA induction at 1000 molar ratio after 48 hrs by immunofluorescence technique relative to 12-O-tetradecanoylphorbol-13-acetate; format: cell-based; conditions: human gammaherpesvirus 4
How it was run: (§2)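 Raji cells were incubated for 48 h at 37 °C in medium with n-butyric acid (4 mM), TPA (32 pmol) and graded amounts of test compound. Smears were stained for EBV-EA by indirect immunofluorescence, and positive cells were counted among at least 500 cells. Assays were run in triplicate. Activity was expressed relative to the n-butyric acid plus TPA control, set as 100%.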

[3] = Inhibition of 12-O-tetradecanoylphorbol-13-acetate-induced EBV-early antigen activation in human Raji cells after 48 hrs by immunofluorescence technique; format: cell-based, human gammaherpesvirus 4; how it was run: as §2
[4] = Antiproliferative activity against human skin fibroblast after 72 hrs by trypan blue exclusion assay; format: cell-based
How it was run: (§3)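 Cells were kept in DMEM with 10% fetal serum and exposed to four concentrations of compound for 72 h at 37 °C in humidified 5% CO₂. They were then stained with 0.25% trypan blue for 20 min, and viable cells were counted by light microscopy. IC₅₀ was derived from separate experiments run in triplicate.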

[5] = Anticancer activity against DMBA/TPA-induced skin cancer in mouse assessed as incidence of papilloma at 85 nmol administered before TPA challenge measured after 20 weeks; format: functional; how it was run: as §1
[6] = Anticancer activity against DMBA/TPA-induced skin cancer in mouse assessed as incidence of papilloma at 85 nmol administered before TPA challenge measured after 15 weeks; format: functional; how it was run: as §1
Raji [7] = test: Inhibition of 12-O-tetradecanoylphorbol-13-acetate-induced EBV-early antigen activation in human Raji cells assessed as EA induction at 10 molar ratio after 48 hrs by immunofluorescence technique relative to 12-O-tetradecanoylphorbol-13-acetate; format: cell-based; set-up: scale not given: the % may be the effect or the level left; conditions: human gammaherpesvirus 4; how it was run: as §2
Raji [8] = test: Inhibition of 12-O-tetradecanoylphorbol-13-acetate-induced EBV-early antigen activation in human Raji cells assessed as EA induction at 100 molar ratio after 48 hrs by immunofluorescence technique relative to 12-O-tetradecanoylphorbol-13-acetate; format: cell-based; set-up: scale not given: the % may be the effect or the level left; conditions: human gammaherpesvirus 4; how it was run: as §2
[9] = Cytotoxicity against human Raji cells assessed as cell viability at 1000 molar ratio after 48 hrs by trypan blue staining; format: cell-based; conditions: read-out: Activity
How it was run: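 Raji cells were exposed for 48 h at 37 °C to n-butyric acid (4 mM), TPA (32 pmol) and test compound, as in the EBV-EA induction setup. Viability of the treated cells was then measured by trypan blue staining.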

Hepatocyte = test: Antiproliferative activity against human hepatocytes after 72 hrs by trypan blue exclusion assay; format: cell-based; how it was run: as §3
[10] = Cytotoxicity against human Raji cells assessed as cell viability at 500 molar ratio after 48 hrs by trypan blue staining; format: cell-based; conditions: read-out: Activity
How it was run: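 Raji cells incubated 48 h at 37 °C in medium containing n-butyric acid (4 mM), TPA (32 pmol) and various amounts of test compound, as part of the EBV-EA activation inhibition assay. Viability of the treated cells was then assayed by trypan blue staining.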

[11] = Anticancer activity against DMBA/TPA-induced skin cancer in mouse assessed as number of papillomas per mouse at 85 nmol administered before TPA challenge measured after 20 weeks; format: functional; how it was run: as §1
Raji [12] = test: Inhibition of 12-O-tetradecanoylphorbol-13-acetate-induced EBV-early antigen activation in human Raji cells assessed as EA induction at 500 molar ratio after 48 hrs by immunofluorescence technique relative to 12-O-tetradecanoylphorbol-13-acetate; format: cell-based; set-up: scale not given: the % may be the effect or the level left; conditions: human gammaherpesvirus 4; how it was run: as §2
[13] = Antiproliferative activity against human MPC5 cells after 72 hrs by trypan blue exclusion assay; format: cell-based; conditions: MPC-5, 72 h; how it was run: as §3
[14] = Antiproliferative activity against human Hs888Lu cells after 72 hrs by trypan blue exclusion assay; format: cell-based; how it was run: as §3
[15] = Antiproliferative activity against human SVCT-M12 cells after 72 hrs by trypan blue exclusion assay; format: cell-based; conditions: SVCT-M12, 72 h; how it was run: as §3

Row | Compound | Activity [1] [%] | EA induction relative to TPA control (Raji [2]) [%] | IC50 [3] [mol ratio/32 pmol TPA] | EC50 [4] [µM] | Activity [5] [%] | Activity [6] [%] | Activity (Raji [7]) [%] | Activity (Raji [8]) [%] | viability at 48 h, 1000 molar ratio [9] [%] | EC50 (Hepatocyte) [µM] | viability at 48 h, 500 molar ratio [10] [%] | Activity [11] | Activity (Raji [12]) [%] | EC50 [13] [µM] | EC50 [14] [µM] | EC50 [15] [µM]
1 | CC(O)c1cc2c(o1)C(=O)c1cccc(O)c1C2=O (racemic) | 7 | 0 | 34.9 | 45.4 | 67 | 47 | 52.9 | 20.7 | 60 | 89.3 | 70 | 3.9 | 6.2 |  |  | 
2 | CO[C@@]12[C@H](COC(N)=O)C3=C(C(=O)C(C)=C(N)C3=O)N1C[C@@H]1N[C@@H]12 [MITOMYCIN] |  |  |  | 0.93 |  |  |  |  |  | 1.46 |  |  |  | 2.1 | 0.56 | 0.96
